Results as given in paper PMC8286339 (ACS chemical biology, 2021).
NAH = SAM mimic in which the sulfonium ion is replaced by a nitrogen atom; C3 = 3-carbon linker to the N-terminal alpha-amine

What was measured:
NTMT1 [1] = target: T1, NTMT1 (Homo sapiens, UniProt Q9BV86); details: read-out: Ki, app; previously developed NTMT1 bisubstrate inhibitors; cited from earlier work
T1 sequence (Q9BV86 1-223): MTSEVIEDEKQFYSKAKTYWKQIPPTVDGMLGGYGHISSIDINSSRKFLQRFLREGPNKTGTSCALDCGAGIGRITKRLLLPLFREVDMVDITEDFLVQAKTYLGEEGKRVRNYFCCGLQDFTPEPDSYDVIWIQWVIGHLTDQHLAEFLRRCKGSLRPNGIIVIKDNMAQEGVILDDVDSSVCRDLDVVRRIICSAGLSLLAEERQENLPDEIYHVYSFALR

NTMT1 [2] = target: T1, NTMT1; test: Pull-down from HeLa cell lysates with immobilized probe, anti-NTMT1 Western blot; assay type: binding; details: 700 mM NaCl wash
How it was run: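 Lysate was incubated overnight with probe-loaded streptavidin resin, optionally with competitor (10 mM stock) added first; resin alone served as control. Washes used IP buffer, then 700 mM NaCl. Boiled-bead eluates were run on SDS-PAGE and blotted with anti-NTMT1 (1:1000, 4°C overnight) and HRP secondary, with ECL detection.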

NTMT1 [3] = target: T1, NTMT1; assay type: binding; details: probe immobilized on streptavidin beads
How it was run: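 Biotinylated probe (100 µM) was loaded overnight onto streptavidin resin in 20 mM Tris, 50 mM KCl, pH 7.5. Purified NTMT1 was bound for 4 h in the same buffer plus 1 mM DTT, then washed until no protein was detected. Elution was stepwise with 500 mM, 1 M, 2 M and 4 M NaCl, moving to the next step once eluate protein approached 0 mg/mL.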

[4] = target: T2, HemK2/KMT9-Trm112 complex (Homo sapiens, UniProt Q9Y5N5); test: HemK2-Trm112 methylation inhibition assay; assay type: biochemical; details: read-out: inhibition of activity
T2 sequence (Q9Y5N5 1-214): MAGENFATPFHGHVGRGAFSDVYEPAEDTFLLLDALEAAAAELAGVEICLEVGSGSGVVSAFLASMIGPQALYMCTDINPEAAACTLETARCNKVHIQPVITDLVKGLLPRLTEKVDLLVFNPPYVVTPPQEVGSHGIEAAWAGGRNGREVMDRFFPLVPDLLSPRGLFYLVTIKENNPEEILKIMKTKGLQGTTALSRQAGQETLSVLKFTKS
T2 sequence (Q9UI30 1-125 partner): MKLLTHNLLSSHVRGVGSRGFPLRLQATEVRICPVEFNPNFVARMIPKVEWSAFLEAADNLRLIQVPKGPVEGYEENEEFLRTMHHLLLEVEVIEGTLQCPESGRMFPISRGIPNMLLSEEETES

[5] = target: protein N-terminal methyltransferase 1 (NTMT1), purified recombinant (human) (UniProt Q9BV86); test: SAHH-coupled fluorescence enzyme inhibition assay

Compound | Ki [5] | Ki (NTMT1 [1]) | other results
CC[C@H](C)[C@H](NC(=O)[C@H](CCCNC(=N)N)NC(=O)[C@H](CCCCN)NC(=O)[C@@H]1CCCN1C(=O)CNCCCCN(CC[C@H](N)C(=O)O)C[C@H]1O[C@@H](n2cnc3c(N)ncnc32)[C@H](O)[C@@H]1O)C(=O)N[C@@H](C)C(N)=O [NAH-C4-GPKRIA] |  | 0.13 ± 0.04 nM | 
NAH-C3-GPKK-biotin [Probe 6] |  |  | enrichment of NTMT1 from HeLa cell lysates (NTMT1 [2]): enriched; salt concentration at which NTMT1 was eluted off the probe (NTMT1 [3]): 4 M NaCl
Nc1ncnc2c1ncn2[C@@H]1O[C@H](C[C@@H](N)CC[C@H](N)C(=O)O)[C@@H](O)[C@H]1O [sinefungin] |  |  | inhibition at 100 µM [4]: ~50%
NAH-C3-PPKRIA ({NAH-C3}-PPKRIA-NH2) |  | 39 ± 10 nM | 

More lines, main results first:

Ki [5] | Compound | Ki (NTMT1 [1]) | other results
41 nM | NAH-C3-GPK (compound 3) (peptide) |  | 
44 nM | NAH-C4-GPK (compound 4) (peptide) |  | 
